Measurements: ChEMBL document CHEMBL1143652, “Joys of molecules. 2. Endeavors in chemical biology and medicinal chemistry” (J Med Chem, 2005)
pIC50: −log10 of the molar value.

Tests used:
Somatostatin receptor = experiment: Binding affinity for SRIF (somatostatin) receptor; type: protein assay
1A9/ptx-10 [1] = experiment: (§1) Inhibitory concentration against beta-tubulin mutant 1A9PTX10 cell growth; type: functional, cell-based; conditions: Homo sapiens
1A9/ptx-22 [2] = experiment: (§2) Inhibitory concentration against beta-tubulin mutant 1A9PTX22 cell line; type: functional, cell-based; conditions: Homo sapiens
1A9/ptx-10 [3] = experiment: as §1; type: functional, cell-based; conditions: Homo sapiens; remark: listed apart in the source
[4] = biological target: Tubulin beta-4B chain (Homo sapiens) (UniProt P68371); experiment: Percent […] of tubulin by the compound; type: functional
Sequence of Tubulin beta-4B chain (Homo sapiens) (P68371 whole entry): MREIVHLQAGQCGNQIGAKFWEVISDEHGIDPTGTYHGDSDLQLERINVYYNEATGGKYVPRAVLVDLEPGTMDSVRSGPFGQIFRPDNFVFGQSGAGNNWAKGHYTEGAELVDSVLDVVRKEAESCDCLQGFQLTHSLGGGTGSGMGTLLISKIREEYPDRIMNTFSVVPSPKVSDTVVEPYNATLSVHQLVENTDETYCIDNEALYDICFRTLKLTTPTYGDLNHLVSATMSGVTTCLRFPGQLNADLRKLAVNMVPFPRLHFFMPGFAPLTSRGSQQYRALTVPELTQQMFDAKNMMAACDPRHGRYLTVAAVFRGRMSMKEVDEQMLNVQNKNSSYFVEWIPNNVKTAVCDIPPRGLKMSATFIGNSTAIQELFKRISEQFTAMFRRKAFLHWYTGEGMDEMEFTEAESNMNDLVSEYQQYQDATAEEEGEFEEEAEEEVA
In short: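 Tubulin polymerization was read as percent polymerization, with test drug at 100 µM and a 90 min incubation.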

1A9 = experiment: Inhibitory concentration against ovarian carcinoma 1A9 cell growth; type: functional, cell-based; conditions: Homo sapiens
1A9/ptx-22 [5] = experiment: as §2; type: functional, cell-based; conditions: Homo sapiens; remark: listed apart in the source
Nucleic Acid = experiment: Binding affinity towards DNA extracted from MOLT-4 cells; type: cell-free; conditions: Homo sapiens
Bacteria = experiment: Minimum inhibitory concentration against bacterial strains; type: functional
OVCAR-3 = experiment: Cytotoxicity by measuring inhibitory concentration against ovcar-3 tumor cell line; type: functional, cell-based, Homo sapiens

SMILES | IC50 (Somatostatin receptor) [nM] | pIC50 (1A9/ptx-22 [2]) | pIC50 (1A9/ptx-22 [5]) | pIC50 (1A9/ptx-10 [1]) | pIC50 (1A9/ptx-10 [3]) | pIC50 (1A9) | further results
C/C(=C\c1ccccn1)[C@@H]1C[C@@H]2O[C@]2(C)CCC[C@H](C)[C@H](O)[C@@H](C)C(=O)C(C)(C)[C@@H](O)CC(=O)O1 |  | 9.82 | 9.82 | 9.00 | 9.00 | 10.00 | TP [4]: 79.5%
C/C(=C\c1ncccc1C)[C@@H]1C[C@@H]2O[C@]2(C)CCC[C@H](C)[C@H](O)[C@@H](C)C(=O)C(C)(C)[C@@H](O)CC(=O)O1 |  | < 6.52 | < 6.52 | < 6.52 | < 6.52 | < 6.52 | TP [4]: 0%
C/C(=C\c1csc(C)n1)[C@@H]1C[C@@H]2C[C@@H]2CCC[C@H](C)[C@H](O)[C@@H](C)C(=O)C(C)(C)[C@@H](O)CC(=O)O1 |  | 8.70 | 8.70 | 8.05 | 8.05 | 9.60 | 
CCNC1COC(OC2C(OC)OC(C)C(NOC3CC(O)C(SC(=O)c4c(C)cc(OC5OC(C)C(O)C(OC)C5O)c(OC)c4OC)C(C)O3)C2O)CC1OC (stereo not drawn) |  |  |  |  |  |  | K obs (Nucleic Acid): 180 µM
O=C(NCCSSCCNC(=O)/C(Cc1ccc(O)c(Br)c1)=N/O)/C(Cc1ccc(O)c(Br)c1)=N/O [PSAMMAPLIN A] |  |  |  |  |  |  | MIC (Bacteria): 4.85 ug m/L
C/C(=C\c1cc(C)ccn1)[C@@H]1C[C@@H]2O[C@]2(C)CCC[C@H](C)[C@H](O)[C@@H](C)C(=O)C(C)(C)[C@@H](O)CC(=O)O1 |  | 10.00 | 10.00 | 9.44 | 9.44 | 10.00 | TP [4]: 90.3%
C/C(=C\c1ccc(C)cn1)[C@@H]1C[C@@H]2O[C@]2(C)CCC[C@H](C)[C@H](O)[C@@H](C)C(=O)C(C)(C)[C@@H](O)CC(=O)O1 |  | 9.82 | 9.82 | 9.22 | 9.22 | 9.82 | TP [4]: 92%
CSc1nc(/C=C(\C)[C@@H]2C[C@@H]3O[C@]3(C)CCC[C@H](C)[C@H](O)[C@@H](C)C(=O)C(C)(C)[C@@H](O)CC(=O)O2)cs1 |  | 9.60 | 9.60 | 9.59 | 9.59 | 9.77 | 
C/C(=C\c1csc(C)n1)[C@@H]1C[C@@H]2C[C@@]2(C)CCC[C@H](C)[C@H](O)[C@@H](C)C(=O)C(C)(C)CCC(=O)O1 |  | 8.30 | 8.30 | 7.28 | 7.28 | 7.82 | 
CSc1nc(/C=C(\C)[C@@H]2C[C@@H]3C[C@@]3(C)CCC[C@H](C)[C@H](O)[C@@H](C)C(=O)C(C)(C)CCC(=O)O2)cs1 |  | 7.94 | 7.94 | 8.24 | 8.24 | 8.46 | 
C/C(=C\c1cccc(C)n1)[C@@H]1C[C@@H]2O[C@]2(C)CCC[C@H](C)[C@H](O)[C@@H](C)C(=O)C(C)(C)[C@@H](O)CC(=O)O1 |  | 7.74 | 7.74 | 7.14 | 7.14 | 8.05 | TP [4]: 45%
CCNC1COC(OC2C(O[C@H]3C#C/C=C\C#C[C@@](C)(O)C(=C/CSSSC)/C3=C(\NC(=O)OC)C(C)=O)OC(C)C(NOC3CC(O)C(SC(=O)c4c(C)c(I)c(OC5OC(C)C(O)C(OC)C5O)c(OC)c4OC)C(C)O3)C2O)CC1OC (stereo partly drawn) |  |  |  |  |  |  | K obs (Nucleic Acid): 0.135 µM
C/C(=C\c1ccc(C)cn1)[C@@H]1C[C@@H]2C[C@H]2CCC[C@H](C)[C@H](O)[C@@H](C)C(=O)C(C)(C)CCC(=O)O1 |  | 8.85 | 8.85 | 8.23 | 8.23 | 9.22 | 
C/C(=C\c1csc(C)n1)[C@@H]1C[C@@H]2O[C@@H]2CCC[C@H](C)[C@H](O)[C@@H](C)C(=O)C(C)(C)[C@@H](O)CC(=O)O1 [EPOTHILONE A] |  | 8.23 | 8.23 | 7.70 | 7.70 | 8.66 | TP [4]: 76%
C/C(=C\c1csc(C)n1)[C@@H]1C[C@@H]2C[C@H]2CCC[C@H](C)[C@H](O)[C@@H](C)C(=O)C(C)(C)CCC(=O)O1 |  | 8.33 | 8.33 | 7.76 | 7.76 | 8.00 | 
CC(=O)OC1C(=O)[C@@]2(C)[C@H]([C@H](OC(=O)c3ccco3)[C@]3(O)C[C@H](OC(=O)[C@H](O)[C@@H](NC(=O)c4ccccc4)c4ccccc4)C(C)=C1C3(C)C)[C@]1(OC(C)=O)CO[C@@H]1C[C@@H]2O (stereo partly drawn) |  |  |  |  |  |  | pIC50 (OVCAR-3; Homo sapiens, OVCAR-3): 7.35; pIC50 (OVCAR-3; ovcar-3): 7.35

Now from value to compound, other results behind:

IC50 (Somatostatin receptor) [nM] | pIC50 (1A9/ptx-22 [2]) | pIC50 (1A9/ptx-22 [5]) | SMILES | pIC50 (1A9/ptx-10 [1]) | pIC50 (1A9/ptx-10 [3]) | pIC50 (1A9) | further results
6600 |  |  | NCCCCCCOCC1OC(OCCc2cc3ccccc3[nH]2)C(OCc2ccccc2)CC1OCc1ccccc1 (stereo not drawn) |  |  |  | 
10000 |  |  | OCCCCCNCC1OC(OCCc2cc3ccccc3[nH]2)C(OCc2ccccc2)CC1OCc1ccccc1 (stereo not drawn) |  |  |  | 
34000 |  |  | OCCCCCCNCC1OC(OCCc2cc3ccccc3[nH]2)C(OCc2ccccc2)CC1OCc1ccccc1 (stereo not drawn) |  |  |  | 
47000 |  |  | NCCCCCOCC1CC(OCc2ccccc2)C(OCc2ccccc2)C(OCCc2cc3ccccc3[nH]2)O1 (stereo not drawn) |  |  |  | 
5100 |  |  | OCCCCCCNCC1OC(OCCc2cc3ccccc3[nH]2)C(OCc2ccccc2)C(OCc2ccccc2)C1OCc1ccccc1 (stereo not drawn) |  |  |  | 
35000 |  |  | NCCCCCOCC1OC(OCCc2cc3ccccc3[nH]2)CC(OCc2ccccc2)C1OCc1ccccc1 (stereo not drawn) |  |  |  | 
8400 |  |  | NCCCCCOCC1OC(OCCc2cc3ccccc3[nH]2)C(OCc2ccccc2)CC1OCc1ccccc1 (stereo not drawn) |  |  |  | 
